Experiment [1] has as its system HeLa. Put plainly: Antiproliferative activity against human HeLa cells measured after 3 days by Coulter counter method. The experiment is classed as functional, cell-based. The following applies: 72 h.
A further experiment deals with CCRF-CEM. Put plainly: Antiproliferative activity against human CEM cells measured after 96 hrs by Coulter counter method. The experiment is classed as functional, cell-based. The method in brief:
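CEM suspension cells seeded at 60,000 cells/well with a range of compound concentrations, grown 96 h, then counted. Medium is DMEM with 10% FBS, 0.01 M Hepes and 1 mM sodium pyruvate, 37 °C, 5% CO2.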

Experiment [2] deals with HMEC-1. Put plainly: Antiproliferative activity against human HMEC1 cells measured after 4 days by Coulter counter method. The experiment is classed as functional, cell-based. The settings on record: HMEC-1, 96 h.
The test system of the next experiment is L1210. Put plainly: Antiproliferative activity against mouse L1210 cells measured after 96 hrs by Coulter counter method. The following applies: L1210, 96 h. The experiment is classed as functional, cell-based. The method in brief: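 L1210 suspension cells seeded at 60,000 cells/well with a range of compound concentrations, grown 96 h, counted in a Coulter counter. IC50 is the concentration reducing proliferation by 50%, mean ± SD of three independent experiments.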

Experiment [3] deals with HMEC-1. Put plainly: Cell cycle arrest in human HMEC1 cells assessed as accumulation at G2/M phase at 0.08 uM measured after 24 hrs by propidium iodide based FACSCalibur flow cytometry. The experiment is classed as functional. The method in brief:
(§1)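 HMEC-1 seeded at 125,000 cells/well in DMEM with 10% FBS and exposed to compound after 24 h. After another 24 h, DNA was stained with propidium iodide and analysed by flow cytometry within 3 h. Debris and clumps were gated out, and sub-G1, G1, S and G2/M fractions estimated with region markers.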

The subject of experiment [4] is HMEC-1. Put plainly: Vascular disrupting activity in human HMEC1 cells at 0.4 uM after 90 mins. The experiment is classed as functional, cell-based. The method in brief:
(§2)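 HMEC-1 seeded at 60,000 cells/well on matrigel (10 mg/mL, gelled 30 min at 37 °C) in DMEM with 10% FCS. After 3 h at 37 °C, once tube-like networks formed, compound was added at 2, 0.4 or 0.08 µM. After 90 min, images taken at 100× and meshes, branching points and tube length quantified.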

The subject of experiment [5] is HeLa. Put plainly: Cell cycle arrest in human HeLa cells assessed as accumulation at G2/M phase at 2 uM measured after 24 hrs by DAPI staining based HCS analysis. The experiment is classed as functional.
In experiment [6] the test system is HeLa. Description: Cell cycle arrest in human HeLa cells assessed as accumulation at G2/M phase at 0.4 uM measured after 24 hrs by DAPI staining based HCS analysis. The experiment is classed as functional.
Experiment [7] concerns HMEC-1. Description: Vascular disrupting activity in human HMEC1 cells at 0.08 to 2 uM after 90 mins. The experiment is classed as functional, cell-based. The method in brief: as §2
In a further experiment the target is Tubulin (Bos taurus) (UniProt Q6B856+Q862L2+Q862F3). Put plainly: Binding affinity to calf brain tubulin assessed as binding constant incubated for 30 mins in presence of R-PT by fluorescence based method. The method in brief:
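Competition assay with calf brain tubulin. A premixed 0.2 µM R-PT plus 0.2 µM tubulin sample was exposed to ligand at 0–70 µM in 10 mM sodium phosphate, 0.1 mM GTP, pH 7.0, incubated 30 min at 25 °C. Fluorescence read at 456 nm (excitation 374 nm). Kb fitted by competition analysis, mean of three experiments ± StdError.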

The target of a further experiment is Tubulin (Homo sapiens) (UniProt P68371+Q9H4B7+P0DPH7+P68366+Q13509+Q71U36+P04350+Q3ZCM7+P07437+P68363+Q9BQE3+Q6PEY2+Q13885+Q9BVA1+Q9BUF5). Put plainly: Inhibition of human tubulin polymerization assessed as induction of tubulin polymerization destabilization at 30 uM by turbidimetric assay.
The test system of experiment [8] is HeLa. Description: Cell cycle arrest in human HeLa cells assessed as accumulation at G2/M phase at 0.08 uM measured after 24 hrs by DAPI staining based HCS analysis. The experiment is classed as functional.
Experiment [9] deals with HeLa. Description: Cell cycle arrest in human HeLa cells assessed as accumulation at G2/M phase at 0.016 uM measured after 24 hrs by DAPI staining based HCS analysis. The experiment is classed as functional.
The subject of experiment [10] is HMEC-1. Description: Cell cycle arrest in human HMEC1 cells assessed as accumulation at G2/M phase at 0.4 uM measured after 24 hrs by propidium iodide based FACSCalibur flow cytometry. The experiment is classed as functional. The method in brief: as §1
(In general: Flow cytometry measures light scatter and fluorescence of single cells or particles in a stream.)

pIC50: −log10 of the molar value. Calls of active or inactive are those of the source. The rule behind the calls is not given here.

Regarding `CC(Nc1ccccc1Oc1cccc(F)c1)=C1C(=O)CC(c2ccccc2)CC1=O` (stereo unspecified), the pIC50 (commonly the negative decadic logarithm of the IC50, by convention in mol/L) with HeLa [1] is 6.26; in the experiment on CCRF-CEM, 6.77; in the experiment with HMEC-1 [2], 6.44; in the experiment with L1210 it was 6.48.

Regarding `CC(Nc1ccccc1Oc1ccc(N)cc1)=C1C(=O)CC(c2ccccc2)CC1=O` (stereo unspecified), the outcome in the experiment on HMEC-1 [3], with HMEC-1 [4], with HeLa [5], in the experiment with HeLa [6], on Tubulin (Homo sapiens) and in the experiment with HeLa [8] was Active. Also, the result in the experiment on HeLa [9] was Active. Besides, the Activity result in the experiment on HMEC-1 [7] is “Dose-dependent effect”. Moreover, the pIC50 is 7.41 in the experiment with HeLa [1], 7.43 in the experiment on CCRF-CEM, 7.33 with HMEC-1 [2] and 7.40 in the experiment on L1210. In addition, at Tubulin (Bos taurus), the Kb turned out to be 11.8 ×10⁶ /M.

Consider `COc1ccc(Oc2ccccc2NC(C)=C2C(=O)CC(c3ccccc3)CC2=O)cc1` (stereo unspecified), for which the pIC50 is 6.80 with HeLa [1], 6.92 in the experiment with CCRF-CEM, 7.08 in the experiment with HMEC-1 [2] and 6.85 in the experiment with L1210. The Kb on Tubulin (Bos taurus) was 5.23 ×10⁶ /M. Besides, on Tubulin (Homo sapiens), the outcome was Active.

As for `CC(Nc1ccccc1Oc1ccccc1)=C1C(=O)CC(c2ccccc2)CC1=O` (stereo unspecified), the pIC50 is 7.10 in the experiment with HeLa [1], 6.77 in the experiment with CCRF-CEM, 6.80 with HMEC-1 [2] and 7.07 in the experiment on L1210. Further, the Kb on Tubulin (Bos taurus) turned out to be 6.46 ×10⁶ /M. Also, the outcome on Tubulin (Homo sapiens) was Active.

In the case of `COc1cc2c(c(OC)c1OC)-c1ccc(OC)c(=O)cc1[C@@H](NC(C)=O)CC2`, the outcome in the experiment with HeLa [5], in the experiment with HeLa [6], in the experiment on HeLa [8] and with HeLa [9] was Active.

On to `COc1cc(Oc2ccccc2NC(C)=C2C(=O)CC(c3ccccc3)CC2=O)ccc1N` (stereo unspecified), for which the result in the experiment on HMEC-1 [4], in the experiment on HeLa [5], in the experiment on HeLa [6], on Tubulin (Homo sapiens), in the experiment with HeLa [8] and in the experiment on HMEC-1 [10] was Active. For the same molecule, the outcome in the experiment on HeLa [9] was Active. The Activity result in the experiment on HMEC-1 [7] was “Dose-dependent effect”. The pIC50 in the experiment with HeLa [1] is 7.48; with CCRF-CEM, 7.92; in the experiment with HMEC-1 [2], 7.54; with L1210 it was 7.59. For the same molecule, the Kb on Tubulin (Bos taurus) is 18.1 ×10⁶ /M.

With `CC(Nc1ccccc1Oc1ccc(Cl)cc1)=C1C(=O)CC(c2ccccc2)CC1=O` (stereo unspecified), the pIC50 was 6.30 in the experiment with HeLa [1], 6.72 in the experiment with CCRF-CEM, 6.59 with HMEC-1 [2] and 6.60 in the experiment on L1210.

For the molecule `COc1cccc(Oc2ccccc2NC(C)=C2C(=O)CC(c3ccccc3)CC2=O)c1` (stereo unspecified), the pIC50 with HeLa [1] was 7.03; in the experiment on CCRF-CEM, 7.39; in the experiment on HMEC-1 [2], 7.23; in the experiment with L1210, 7.24. In addition, the Kb at Tubulin (Bos taurus) worked out at 15.7 ×10⁶ /M. For the same molecule, the result on Tubulin (Homo sapiens) was Active.

Take `CC(=O)c1ccc(Oc2ccccc2NC(C)=C2C(=O)CC(c3ccccc3)CC2=O)cc1` (stereo unspecified): the pIC50 with HeLa [1] was 6.89; with CCRF-CEM, 6.66; in the experiment with HMEC-1 [2], 6.74; in the experiment on L1210 it was 6.72.

In the experiment on L1210, `COc1ccc(/C=C\c2cc(OC)c(OC)c(OC)c2)cc1OP(=O)(O)O` [FOSBRETABULIN DISODIUM] showed a pIC50 of 7.89.

As for `COc1ccc(Oc2ccccc2NC(C)=C2C(=O)CC(c3ccccc3)CC2=O)cc1OC` (stereo unspecified), the pIC50 was 7.27 in the experiment with HeLa [1], 6.80 in the experiment with CCRF-CEM, 6.85 in the experiment with HMEC-1 [2] and 7.19 with L1210. In addition, the Kb on Tubulin (Bos taurus) is 2.24 ×10⁶ /M. In addition, the outcome on Tubulin (Homo sapiens) was Active.

As to `CC(Nc1ccccc1Oc1ccc(C(C)O)cc1)=C1C(=O)CC(c2ccccc2)CC1=O` (stereo unspecified), the pIC50 is 7.12 in the experiment with HeLa [1], 6.92 with CCRF-CEM, 6.85 with HMEC-1 [2] and 7.24 in the experiment on L1210. Also, the Kb on Tubulin (Bos taurus) was 3.13 ×10⁶ /M. For the same molecule, the outcome at Tubulin (Homo sapiens) was Active.

Consider `CCOc1ccccc1NC(C)=C1C(=O)CC(c2ccccc2)CC1=O` (stereo unspecified), for which the pIC50 with HeLa [1] is 6.74; in the experiment with CCRF-CEM, 6.72; with HMEC-1 [2], 7.00; in the experiment with L1210, 6.72. In addition, at Tubulin (Bos taurus), the Kb was determined as 13 ×10⁶ /M. Moreover, the outcome at Tubulin (Homo sapiens) was Active.

For the molecule `COc1cc([C@@H]2c3cc4c(cc3[C@H](O)[C@H]3COC(=O)[C@H]23)OCO4)cc(OC)c1OC`, the outcome at Tubulin (Homo sapiens) was Active.

Turning to `CC(Nc1ccccc1Oc1cccc(N)c1)=C1C(=O)CC(c2ccccc2)CC1=O` (stereo unspecified), the pIC50 is 7.09 in the experiment with HeLa [1], 7.38 in the experiment with CCRF-CEM, 7.39 in the experiment with HMEC-1 [2] and 7.28 in the experiment with L1210. The Kb at Tubulin (Bos taurus) came to 5.56 ×10⁶ /M. Further, the result on Tubulin (Homo sapiens) was Active.

For the origin of these results see ChEMBL document CHEMBL4346682 (Eur J Med Chem, 2019).
